Screening results: PubChem BioAssay, several laboratories
TNF necrop inh – inhibitors of TNF-alpha triggered necroptosis, primary screen, cell-based, Jurkat FADD-/-, single concentration; Jurkat FADD-/- TNF necroptosis rescue, ATP luminescence, 24 h; 0 = TNF only, 100 = no-TNF cells; activation (protection from cell death), % at 10 µM; 220,000 tested, 0.068% active;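 active = activation, meaning protection from cell death, of at least 50% relative to plate controls; inactive = activation below 50%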;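 note: necroptosis triggered by 40 ng/mL TNF-alpha added together with compound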
PfM18AAP inh-1 – PfM18AAP inhibitors, malaria aminopeptidase, primary screen, biochemical, QFRET, recombinant enzyme | M18 aspartyl aminopeptidase (Plasmodium falciparum 3D7) | H-Glu-NHMec fluorogenic cleavage | inhibition, % at 7.35 µM | 290,000 tested, 1.2% active;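 active = inhibition above the campaign mean inhibition over all tested compounds plus 3 SD, cut at about 28% in these data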;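 note: 0% = plate median of test compound wells and 100% = 2 mM ZnCl2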
RBBP9 inh – human RBBP9 inhibitors, primary screen, biochemical, fluorescence polarization, FP-Rh probe, HTS; AID 1515, 2009; 220,000 tested, 0.2% active; inhibition, % at 7.94 µM; Serine hydrolase RBBP9 (Homo sapiens), O75884; recombinant RBBP9;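 active = inhibition above the campaign mean of all tested compounds plus 3 SD, cut at about 14% in these data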;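 note: plate controls were DMSO wells with RBBP9 for no effect and wells lacking RBBP9 protein for full effect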
Target sequence (O75884 whole entry, looked up): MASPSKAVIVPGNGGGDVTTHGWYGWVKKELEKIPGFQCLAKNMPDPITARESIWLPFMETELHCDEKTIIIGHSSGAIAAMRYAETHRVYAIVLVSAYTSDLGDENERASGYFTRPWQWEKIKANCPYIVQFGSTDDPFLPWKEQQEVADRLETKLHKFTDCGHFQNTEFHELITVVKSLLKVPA
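Test system – recombinant human RBBP9 · Input – RBBP9 2.5 µM in dispensing solution, pre-mixing · Medium – Tris buffer pH 8.0, NaCl, Pluronic · Schedule – preincubation 30 min plus labeling 45 min at 25 °C · Measured by – fluorescence polarization · Measure – % inhibition · Controls – DMSO and no-protein wells · Replicates – one well per compound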
zVAD death inh – inhibitors of zVAD-triggered necroptosis, primary screen, L929 cells; L929 zVAD necroptosis rescue, ATP luminescence, 24 h; with zVAD 60 µM; viability rescue, % at 10 µM; 220,000 tested, 0.38% active; AID 1377, 2008;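 active = activation, scaled between plate controls, above about 75%, limit read from the data; inactive = activation under that limit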;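 note: 0% = zVAD with DMSO and 100% = DMSO alone without zVAD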
Wee1 stabilizer – Wee1 degradation inhibitors, primary screen, cell-based, HeLa, Wee1K328M-luciferase, luminescence. Wee1-like protein kinase (Homo sapiens), P30291. reporter increase, % at 5 µM. HeLa Luc-Wee1K328M stability; 100% = proteasome inhibitor MG132 effect. 220,000 tested, 1.2% active;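 active = activation above the mean of all tested compounds plus 3 SD, set per screening run, cut at about 8.8% in these data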;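 note: cells exposed to compound for 20 h before luminescence read; 0% = DMSO alone and 100% = MG132 at 30 µM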
p97 inhibitor – inhibitors of human p97 ATPase, primary screen, biochemical; Transitional endoplasmic reticulum ATPase (Homo sapiens), P55072; 220,000 tested, 0.42% active; inhibition, % at 8 µM; recombinant p97 ATPase, Kinase-Glo ATP luminescence, 3 h; in the data active = inhibition above about 15%;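 note: 0% = DMSO vehicle and 100% = wells lacking enzyme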
PfM18AAP inh-2 – PfM18AAP inhibitors, malaria aminopeptidase, confirmation, biochemical, QFRET, recombinant enzyme, triplicate | shares compounds with PfM18AAP inh-1 | 2,400 tested, 28% active | H-Glu-NHMec fluorogenic cleavage | inhibition, % at 7.35 µM;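 active = mean inhibition over replicate wells above the hit cutoff set for the earlier primary screen, cut at about 29% in these data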;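 note: 0% = median of test compound wells and 100% = 2 mM ZnCl2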
CTSL1 confirm – cathepsin L1 inhibitors, retest, confirmation, counter-screen for PFM18AAP inhibitor project, biochemical, QFRET, triplicate | inhibition, % at 5.96 µM | 2,400 tested, under 10 active | purified cathepsin L1, Z-Leu-Arg-MCA fluorescence | shares compounds with PfM18AAP inh-1;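 active = average inhibition across replicates above the hit cutoff set in the earlier primary screen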;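 note: 0% = median of test compound wells and 100% = Z-Phe-Ala-diazomethylketone 1 µM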
The depositor's hits bear a star; nt = no result shown. Hits are enriched below; roughly 2.7% of the tested compounds scored in any of these assays.

SMILES	TNF necrop inh	PfM18AAP inh-1	RBBP9 inh	zVAD death inh	Wee1 stabilizer	p97 inhibitor	PfM18AAP inh-2	CTSL1 confirm
CCc1nnc(N/N=C/c2ccc(N3CCC(C)CC3)c([N+](=O)[O-])c2)n1N	0	48*	-1	1	-3	1	-26	-9
O=C(NCc1ccco1)C1CCN(C(=O)c2ccc(Cl)cc2Cl)CC1	nt	22	nt	nt	nt	nt	nt	nt
O=C(NCC(=O)N1CCN(c2ccccc2O)CC1)c1ccco1	nt	34*	nt	nt	nt	nt	-29	-5
COc1ccc(C(=O)c2ccc(Cl)cc2)cc1	0	-11	-5	0	2	-6	nt	nt
CCN1CCN(c2nc(Nc3ccccc3)nc(N)c2[N+](=O)[O-])CC1	3	-1	-2	0	0	5	nt	nt
CCN1CCN(C(=S)c2ccc(Cl)cc2)CC1	0	44*	10	0	-1	3	36*	0
COc1ccc(-c2c(C#N)c(N)nc3c2CCC3)cc1	-2	9	-5	1	-2	6	nt	nt
O=C1/C(=C\c2ccc(O)c(O)c2)N=C2CCCCCN12	-7	65*	6	5	1	0	56*	4
O=C(NNc1ccc([N+](=O)[O-])cc1)C1CC2CCCC(C1)C2=O (centres undefined)	-2	26	-2	-1	-1	-4	nt	nt
Cc1ccc(C)c(NC(=S)NNc2ccc(F)cc2F)c1	nt	46*	nt	nt	nt	nt	19	-5
Cc1ccsc1/C=N/Nc1ncnc2nc[nH]c12	-7	13	-4	64	8	-2	nt	nt
O=[N+]([O-])c1ccc(N/N=C/c2ccc(OCc3cccc4ccccc34)cc2)nc1	0	45*	2	1	1	1	-38	2
NC(=O)Cn1ccc(O)c(Cc2ccc(Cl)cc2Cl)c1=O	nt	-12	nt	nt	nt	nt	nt	nt
CN(C)c1ccc(C(=O)N2CCCC(N3CCN(Cc4ccc5c(c4)OCO5)CC3)C2)cc1 (centres undefined)	nt	4	nt	nt	nt	nt	nt	nt
O=S(=O)(Nn1cnnc1)c1ccc2ccccc2c1	0	20	-8	3	-1	8	nt	nt
Cc1cc(NNC(=O)Nc2cccc(Cl)c2)nc2c1c(C)nn2C	-11	39*	-5	-1	2	4	28	3
N#CC1=C(N)Nc2ncnn2C1c1ccccc1 (centres undefined)	-1	38*	-4	0	1	0	-41	0
NS(=O)(=O)c1ccc(NC(=S)NC2CC2)cc1	0	32*	-6	1	0	3	-2	-1
COc1ccc(/C=C(\C#N)C(=O)C(C)(C)n2cncn2)cc1	0	59*	-3	0	-3	1	-8	-2
Cc1c(O)ccc(/C=N/Nc2ncccc2[N+](=O)[O-])c1O	nt	43*	nt	nt	nt	nt	10	1
Cc1cccc(C2Nc3cccc4cccc(c34)N2)c1	nt	33*	nt	nt	nt	nt	-5	1
Cc1cc(NC(=O)NC2(C(F)(F)F)Oc3ccc(Cl)cc3O2)no1 (centres undefined)	-17	88*	3	-1	0	2	83*	-2
NC1=NC(=O)C(CC(=O)NCc2ccccc2)S1 (centres undefined)	1	-45	-9	0	-1	4	nt	nt
